# In the library only some 2.7% were active in any assay of this set; here they are far more common.
# S100A4 MyoIIA = inhibitors of human S100A4 binding to myosin IIA peptide. S100A4/TAMRA-MyoIIA peptide fluorescence polarization. inhibition, % at 10.7 µM. actives 0.14% (n = 360,000). AID 652163;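 active = mean inhibition of at least 70% across replicates, with every replicate also reaching that level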
# Target sequence (P26447 whole entry, looked up): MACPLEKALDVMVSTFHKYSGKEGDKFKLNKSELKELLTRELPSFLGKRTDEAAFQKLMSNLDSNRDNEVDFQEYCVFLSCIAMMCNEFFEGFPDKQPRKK
#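 Test system: S100A4 monomer protein. Medium: HEPES buffer with Ca2+, pH 7.2. Reagent: fluorescent myosin IIA peptide, 5 nM. Compound dosing: single-point compound testing. Timing: 5 min between mix addition and reading. Benchmarks: DMSO neutral and TFP positive wells.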
# E-sel inducer = E-selectin induction on HUVECs | activation, % at 7.58 µM | AID 686992 | HUVEC E-selectin immunofluorescence imaging; normalized: neutral wells 0, TNF-alpha wells 100 | actives 0.37% (n = 260,000) | P16581;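 active = mean E-selectin-positive cell signal at least 10% of the positive control, reached in at least 60% of replicates, without over 20% cell loss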
#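 Read-out: % PE-positive cells | Test system: HUVEC | Doses: One compound dose added by pin transfer | Buffer or medium: EGM-2 over gelatin coat | Signal: Immunofluorescence imaging | Benchmarks: TNF-alpha, DMSO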
# CFTR F508del cor = correctors of CFTR F508del function in bronchial epithelial cells; CFBE cells, YFP halide quenching; stimulated with forskolin plus potentiator P3; % fluorescence drop versus neutral controls; activity (quench increase), % at 7.58 µM; actives 0.36% (n = 350,000); AID 720511;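 active = mean added fluorescence quench of at least 8% versus neutral control, with both replicates also reaching 8%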;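 also: cells transiently co-express mutant CFTR-F508del with the halide-sensitive YFP; corrector assay measuring rescue of mutant channel to the surface after 24 h compound exposure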
# Env fusion inh = blocks HIV Env-driven cell-cell fusion; HeLa-JRFL Env/CEM21 cell fusion, luciferase; inhibition, % at 12.3 µM; actives 1.1% (n = 360,000); AID 651610;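 active = mean replicate inhibition score of at least 50 and every replicate individually at or above 50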;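 also: 0% = plate neutral controls and 100% = maraviroc near 300 nM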
# FGF22 binding = shifts melting point of recombinant human FGF22. recombinant FGF22 thermal shift, SYPRO orange fluorescence; percent of sucrose octasulfate shift, DMSO zero. activity (Tm shift, normalised), % at 9.99 µM. actives 1.5% (n = 340,000). AID 651658;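 active = mean Tm shift, scaled 0 neutral to 100 positive control, at about 1.3% or above, every replicate too, limit read from the data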
# Target sequence (Q9HCT0 whole entry, looked up): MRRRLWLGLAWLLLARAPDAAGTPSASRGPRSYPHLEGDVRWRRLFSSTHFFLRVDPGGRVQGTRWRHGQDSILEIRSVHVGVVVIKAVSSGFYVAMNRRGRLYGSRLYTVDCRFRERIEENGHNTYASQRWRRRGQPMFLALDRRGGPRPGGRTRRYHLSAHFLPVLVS
# Numbers without * were called inactive; ? = inconclusive; / = no result shown; [ ] = remark or other dose.
SMILES,S100A4 MyoIIA,E-sel inducer,CFTR F508del cor,Env fusion inh,FGF22 binding
CC1CCC(C(C)C)C(OC(=O)COC(=O)c2ccc(N)cc2)C1 (configuration not stated),/,/,/,12,/
C[C@H](CO)N1C[C@H](C)[C@H](CN(C)C(=O)[C@H](C)c2ccccc2)OCc2ccccc2-c2ccccc2C1=O,/,0,3,8[16.7 µM],/
O=C(O)C1Cc2[nH]cnc2C(c2ccc(F)cc2)N1 (configuration not stated),2,/,-3,-12,43*
CCCCNC(=S)N1CCn2cccc2C1c1ccccc1 (configuration not stated),-7,2,3,40,0
CC(C)N1CCN(Cc2ccc3c(c2)Cc2ccccc2-3)CC1CCO (configuration not stated),2,/,2,-2,43*
COc1ccc2c3c([nH]c2c1)[C@H](CO)N(Cc1nccs1)CC31CN(Cc2nccs2)C1,-5,0,4,/,0
C[C@H](O)C#Cc1cnc2c(c1)C(=O)N([C@@H](C)CO)C[C@H](C)[C@H](CN(C)C(=O)c1ccc(F)cc1)O2,3,0,-1,2[16.7 µM],0
NS(=O)(=O)c1ccc(N/N=C/c2ccccc2C(=O)O)c([N+](=O)[O-])c1,2,/,7,2,43*
CC=Cc1ccc2n(c1=O)C[C@H]1[C@H](CO)[C@@H](C(=O)N(C)C)[C@@H]2N1Cc1cc(F)ccc1F (mixture of isomers),14,0,/,/,0
Cc1ccc(NC2=C/C(=N/S(=O)(=O)c3cccs3)c3ccccc3C2=O)cc1,-1,1,/,74*,1
Cc1ccc(S(=O)(=O)N2CCOCC2)cc1NC(=O)CSc1nnc(COc2ccccc2F)n1N,6,0,28*,-5,0
O=C(NCCCN1CCOCC1)[C@@H]1N[C@@H]2c3ccc(C4=CCCC4)c(=O)n3C[C@@H]2[C@H]1CO,2,0,0,/,0
Cc1ccccc1-c1ccc2c(c1)O[C@@H](CN(C)C(=O)Nc1ccc(C(F)(F)F)cc1)[C@@H](C)CN([C@H](C)CO)S2(=O)=O,20,0,2,-25[16.7 µM],0
Cc1ccc(S(=O)(=O)N[C@@H]2C=C[C@@H](CC(=O)N3CCC(Cc4ccccc4)CC3)O[C@@H]2CO)cc1,11,-1,3,56*[16.7 µM],0
CC(C)(C)c1csc(N/N=C/c2cccnc2)n1,-12,0,4,-3,44*
COc1ccc(Cc2nn3c(-c4ccccc4Br)nnc3s2)cc1,3,/,/,/,/
COc1ccccc1CCNC(=O)/C(=C/c1cccnc1)NC(=O)c1ccccc1,-3,52*,4,2,0
COc1ccc(NC(=O)N[C@H]2CC[C@H](CCNC(=O)CCN3CCCCC3)O[C@@H]2CO)cc1,-13,0,-1,1[16.7 µM],0
CC(C)NC(=O)N(C)C[C@@H]1Oc2ccc(NC(=O)CCCN(C)C)cc2C(=O)N([C@@H](C)CO)C[C@H]1C,8,242*,-3,/,0
CC1CC(C)(C)NC(=S)N1CC(=O)NCc1ccc(F)cc1 (configuration not stated),-3,2,-2,-12,0
COc1cc(OC)cc(C(=O)N[C@H](C(=O)OCC(=O)Nc2ccc(C(C)C)cc2)C(C)C)c1,2,64*,-3,18,0
CC(C)NC(=O)Nc1cccc2c1O[C@H](CN(C)Cc1ccc(C(=O)Nc3ccccc3N)cc1)[C@H](C)CN([C@@H](C)CO)C2=O,-3,-2,-3,/,0
Cc1ccc(S(=O)(=O)Nc2cc(C)cc(CCNC=O)c2C)cc1,11,0,9.6*,14,0
C/C=C/C(=O)OCC(=O)Nc1ccc(OC)c(Cl)c1,/,/,/,-13,/
COc1cccc(CN2CC3(CN(C)C3)c3c([nH]c4cc(OC)ccc34)[C@@H]2CO)c1,116*,0,-1,/,/
SMILES,S100A4 MyoIIA,E-sel inducer,CFTR F508del cor,Env fusion inh,FGF22 binding
COc1cc(OC)cc(-c2cc3nc(C)c(CCC(=O)O)c(C)n3n2)c1,6,0,-2,73*,0
C[C@H]1CN([C@@H](C)CO)C(=O)Cc2cc(NC(=O)c3ccncc3)ccc2O[C@H]1CN(C)S(=O)(=O)c1cn(C)cn1,-9,-2,-1,-9[16.7 µM],0
COCCn1c(SCC(=O)Nc2cc(C)on2)nc2c([nH]c3ccccc32)c1=O,-5,8,0,59*,0
CCCC(=O)N(CCc1ccc(OC)cc1)Cc1nc2ccccc2c(=O)[nH]1,-5,/,-2,/,0
O=C(Nc1ccc2c(c1)[C@H]1C[C@@H](CC(=O)N3CCCCC3)O[C@H](CO)[C@H]1O2)C1CCC1,-8,0,-1,-33[16.7 µM],0
CCc1ccc(OCC(=O)NNC(=O)C2CCC2)cc1,6,/,2,64*,0
Cc1ccc(-c2ccc3c(c2)O[C@@H](CN(C)Cc2ccccc2)[C@H](C)CN([C@@H](C)CO)S3(=O)=O)cc1,-9,0,0,24[16.7 µM],0
O=C(Nc1ccccc1F)Nc1ccccc1F,-2,/,0,-2,44*
O=C(Cc1ccc(Br)cc1)OCC(=O)N1CCCCCC1,-8,0,1,19,43*
CC(C)CC#Cc1cnc2c(c1)C(=O)N([C@@H](C)CO)C[C@H](C)[C@@H](CN(C)C(=O)CN1CCOCC1)O2,-1,0,2,-1[16.7 µM],1
CC(C)(C)c1ccc(OCCC(=O)Nc2ccc(N3CCOCC3)cc2N2CCOCC2)cc1,7,0,1,69*,-1
CC(C)NC(=O)N(C)C[C@@H]1Oc2ncc(-c3ccccc3)cc2C(=O)N([C@H](C)CO)C[C@@H]1C,-3,0,2,2[16.7 µM],0
CCSc1nnc(CSc2ncccn2)n1C,-7,8,-4,-7,44*
C[C@H](CO)N1C[C@H](C)[C@H](CN(C)S(=O)(=O)c2ccc(Cl)cc2)Oc2ccc(NC(=O)c3ccncc3)cc2C1=O,-16,0,2,/,0
COc1cc2nc(Nc3ccc(C)c(Cl)c3)nc(N)c2cc1OC,6,0,5,5,0
C[C@@H]1CN([C@@H](C)CO)C(=O)Cc2cc(N(C)C)ccc2O[C@H]1CN(C)Cc1ccc(C(=O)Nc2ccccc2N)cc1,?,1,8,-16[16.7 µM],-1
Cc1ccc(NC(=O)c2ccc(OCC3CCCO3)cc2)cc1Cl (configuration not stated),-6,-4,4,70*,0
CC=Cc1ccc2n(c1=O)C[C@@H]1[C@@H](CO)[C@H](C(=O)N[C@H](C)c3ccccc3)[C@H]2N1Cc1ccncc1 (mixture of isomers),2,0,-2,/,0
Cc1cc2c3c(c1)C(C)CC(C)(C)N3C(=O)C2=O (configuration not stated),2,/,-2,1,0
